Active and inactive are the calls of the source. The rule behind the calls is not given here.
Experiments:
[1] = system: Vaccinia virus; assay: Antiviral activity against vaccinia virus IHD-J in BSC40 cells by CPE assay; type: functional, organism-based; conditions: Orthopoxvirus vaccinia, BSC-40
[2] = Cytotoxicity against vaccinia virus IHD-J infected BSC40 cells; type: cell-based, Macaca mulatta; conditions: rhesus monkey, BSC-40 cells infected with vaccinia virus IHD-J
[3] = system: Monkeypox virus; assay: Antiviral activity against monkeypox virus by CPE assay; type: functional, organism-based
[4] = system: Camelpox virus; assay: Antiviral activity against camelpox virus by CPE assay; type: functional, organism-based
[5] = system: Variola virus; assay: Antiviral activity against variola virus BUT virus by CPE assay; type: functional, organism-based
[6] = system: Variola virus; assay: Antiviral activity against variola virus BSH virus by CPE assay; type: functional, organism-based
[7] = Metabolic stability in monkey Liver S9 fraction; type: ADME, subcellular, Macaca mulatta; conditions: rhesus monkey
In short: (§1)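 Compound was incubated with liver S-9 extracts from each species, with NADPH added. Loss of parent compound was followed by LC/MS and reported as half-life in minutes.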

[8] = Metabolic stability in rat Liver S9 fraction; type: ADME, subcellular; in short: as §1
[9] = Metabolic stability in mouse Liver S9 fraction; type: ADME, subcellular; in short: as §1
[10] = Metabolic stability in dog Liver S9 fraction; type: ADME, subcellular, Canis lupus familiaris; in short: as §1
[11] = Metabolic stability in human Liver S9 fraction; type: ADME, subcellular; in short: as §1
[12] = system: Vaccinia virus; assay: Antiviral activity assessed as inhibition of extracellular virus formation in vaccinia virus IHD-J infected BSC40 cells at 5 uM after 24 hrs; type: functional, organism-based; conditions: Orthopoxvirus vaccinia, BSC-40
[13] = Tmax in rat at 2 mg/kg, po; type: ADME, organism-based; design: dose 2 mg/kg, route oral; conditions: in vivo
In short: (§2)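 Rats were dosed orally in 0.75% Methocell/1% Tween vehicle, and a separate intravenous arm was run to derive bioavailability. Plasma concentration–time data gave Tmax, Cmax, AUC, t1/2, clearance, Vss and %F.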

[14] = Cmax in rat at 2 mg/kg, po; type: ADME, organism-based; design: dose 2 mg/kg, route oral; conditions: in vivo; in short: as §2
[15] = AUC in rat at 2 mg/kg, po; type: ADME, organism-based; design: dose 2 mg/kg, route oral; conditions: plasma; in short: as §2
[16] = Half life in rat at 2 mg/kg, po; type: ADME, organism-based; design: dose 2 mg/kg, route oral; conditions: in vivo; in short: as §2
[17] = Clearance in rat at 2 mg/kg, po; type: ADME, organism-based; design: dose 2 mg/kg, route oral; conditions: in vivo; in short: as §2
[18] = system: Rattus norvegicus; assay: Volume of distribution at steady state in rat at 2 mg/kg, po; type: ADME, organism-based; design: dose 2 mg/kg, route oral; conditions: in vivo; in short: as §2
[19] = Oral bioavailability in rat at 2 mg/kg, po; type: ADME, organism-based; conditions: in vivo; in short: as §2
[20] = system: Mus musculus; assay: Toxicity in mouse at 2000 mg/kg after 28 days; type: organism-based; design: dose 2000 mg/kg; conditions: in vivo, 672 h
In short: (§3)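 Animals received 28-day repeat dosing, and the no observable adverse effect level (NOAEL) was determined.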

[21] = system: Cynomolgus monkey; assay: Toxicity in cynomolgus monkey at 600 mg/kg after 28 days; type: organism-based, Macaca fascicularis; design: dose 600 mg/kg; conditions: in vivo, 672 h; in short: as §3
[22] = system: Human alphaherpesvirus 1; assay: Antiviral activity against HSV1 KOS by plaque reduction assay; type: functional, organism-based; conditions: Human alphaherpesvirus 1, KOS
[23] = system: Human betaherpesvirus 5; assay: Antiviral activity against human cytomegalovirus AD169 by plaque reduction assay; type: functional, organism-based; conditions: Human betaherpesvirus 5, AD169
[24] = system: Respiratory syncytial virus; assay: Antiviral activity against RSV A by plaque reduction assay; type: functional, organism-based; conditions: human respiratory syncytial virus
[25] = system: Bovine viral diarrhea virus 1; assay: Antiviral activity against BVDV NADL by plaque reduction assay; type: functional, organism-based; conditions: Bovine viral diarrhea virus isolates and strains
[26] = system: Rotavirus; assay: Antiviral activity against rotavirus by plaque reduction assay; type: functional, organism-based
[27] = system: Cowpox virus; assay: Antiviral activity against cowpox virus by CPE assay; type: functional, organism-based

Structure (SMILES): CN(C)c1ccc(C(=O)NN2C(=O)[C@@H]3C4C=CC(C5CC54)[C@@H]3C2=O)cc1 (stereo partly specified)
- EC50 [1]: 2000 nM
- CC50 [2]: > 100000 nM

Structure (SMILES): O=C(NN1C(=O)[C@@H]2C3C=CC(C4CC43)[C@@H]2C1=O)c1ccccc1Br (stereo partly specified)
- EC50 [1]: 2300 nM
- CC50 [2]: > 100000 nM
- EC50 [3]: 3600 nM
- EC50 [4]: 3800 nM
- EC50 [5]: 1400 nM
- EC50 [6]: 3300 nM

Structure (SMILES): O=C(NN1C(=O)[C@@H]2C3C=CC(C4CC43)[C@@H]2C1=O)c1ccc(C(F)(F)F)cc1 (stereo partly specified)
- half-life [7]: > 3.33 h
- EC50 [1]: 40 nM
- CC50 [2]: > 100000 nM
- EC50 [3]: 10 nM
- EC50 [4]: 10 nM
- EC50 [5]: 20 nM
- EC50 [6]: 50 nM
- half-life [8]: > 3.33 h
- half-life [9]: > 3.33 h
- half-life [10]: > 3.33 h
- half-life [11]: > 3.33 h
- Activity [12]: Active
- Tmax [13]: 2.2 h
- Cmax [14]: 920 ng/mL
- AUC [15]: 6100 ng·h/mL
- half-life [16]: 4.2 h
- CL/F [17]: 8.67 mL/min/kg
- Vss [18]: 0.6 L/kg
- bioavailability [19]: 31%
- Activity [20]: Non-toxic
- Activity [21]: Non-toxic
- EC50 [22]: > 40000 nM
- EC50 [23]: > 40000 nM
- EC50 [24]: > 40000 nM
- EC50 [25]: > 40000 nM
- EC50 [26]: > 40000 nM

Structure (SMILES): O=C(NN1C(=O)[C@@H]2C3C=CC(C4CC43)[C@@H]2C1=O)c1ccc(Cl)cc1 (stereo partly specified)
- EC50 [1]: 20 nM
- EC50 [27]: 770 nM
- CC50 [2]: > 100000 nM

Structure (SMILES): O=C(NN1C(=O)[C@@H]2C3C=CC(C4CC43)[C@@H]2C1=O)c1ccc(Br)cc1 (stereo partly specified)
- half-life [7]: > 3.33 h
- EC50 [1]: 20 nM
- CC50 [2]: > 100000 nM
- EC50 [3]: 10 nM
- EC50 [4]: 10 nM
- EC50 [5]: 20 nM
- EC50 [6]: 50 nM
- half-life [8]: > 3.33 h
- half-life [9]: > 3.33 h
- half-life [10]: > 3.33 h
- half-life [11]: 0.95 h

Structure (SMILES): O=C(NN1C(=O)[C@@H]2C3C=CC(C4CC43)[C@@H]2C1=O)c1ccccc1Cl (stereo partly specified)
- EC50 [1]: 3000 nM
- EC50 [27]: > 20000 nM
- CC50 [2]: > 100000 nM

Structure (SMILES): O=C(NN1C(=O)[C@@H]2C3CCC(C4CC43)[C@@H]2C1=O)c1ccc(C(F)(F)F)cc1 (stereo partly specified)
- EC50 [1]: 20 nM
- CC50 [2]: > 100000 nM
- EC50 [3]: 80 nM
- EC50 [4]: 30 nM
- EC50 [5]: 10 nM
- EC50 [6]: 200 nM

Structure (SMILES): O=C(NN1C(=O)[C@@H]2C3C=CC(C4CC43)[C@@H]2C1=O)c1cccnc1 (stereo partly specified)
- EC50 [1]: 740 nM
- CC50 [2]: > 100000 nM

Structure (SMILES): O=C(NN1C(=O)[C@@H]2C3C=CC(C4CC43)[C@@H]2C1=O)c1cccc(Cl)c1 (stereo partly specified)
- EC50 [1]: 40 nM
- EC50 [27]: 600 nM
- CC50 [2]: > 100000 nM

Structure (SMILES): O=C(NN1C(=O)[C@@H]2C3C=CC(C4CC43)[C@@H]2C1=O)c1ccncc1 (stereo partly specified)
- EC50 [1]: 500 nM
- CC50 [2]: > 100000 nM
- EC50 [3]: 150 nM
- EC50 [4]: 110 nM
- EC50 [5]: 220 nM
- EC50 [6]: 400 nM

Structure (SMILES): Cn1cccc1C(=O)NN1C(=O)[C@@H]2C3C=CC(C4CC43)[C@@H]2C1=O (stereo partly specified)
- EC50 [1]: 15800 nM
- CC50 [2]: > 100000 nM

Structure (SMILES): O=C(NN1C(=O)[C@@H]2C3C=CC(C4CC43)[C@@H]2C1=O)c1ccc([N+](=O)[O-])cc1 (stereo partly specified)
- EC50 [1]: 20 nM
- CC50 [2]: > 86000 nM

Structure (SMILES): Cc1cc(C(=O)NN2C(=O)[C@@H]3C4C=CC(C5CC54)[C@@H]3C2=O)[nH]n1 (stereo partly specified)
- EC50 [1]: 7100 nM
- CC50 [2]: > 100000 nM

Structure (SMILES): COc1ccc(C(=O)NN2C(=O)[C@@H]3C4C=CC(C5CC54)[C@@H]3C2=O)cc1 (stereo partly specified)
- EC50 [1]: 2200 nM
- CC50 [2]: > 100000 nM

Structure (SMILES): O=C(NN1C(=O)[C@@H]2C3C=CC(C4CC43)[C@@H]2C1=O)c1cccc(Br)c1 (stereo partly specified)
- EC50 [1]: 50 nM
- CC50 [2]: > 100000 nM

Structure (SMILES): O=C(NN1C(=O)[C@@H]2C3C=CC(C4CC43)[C@@H]2C1=O)c1ccccn1 (stereo partly specified)
- EC50 [1]: > 20000 nM
- CC50 [2]: > 100000 nM
- EC50 [3]: > 16000 nM
- EC50 [4]: 4200 nM
- EC50 [5]: 10000 nM
- EC50 [6]: > 20000 nM

Structure (SMILES): Nc1ccc(C(=O)NN2C(=O)[C@@H]3C4C=CC(C5CC54)[C@@H]3C2=O)cc1 (stereo partly specified)
- EC50 [1]: 7700 nM
- CC50 [2]: > 92000 nM

From ChEMBL document CHEMBL1142975 (J Med Chem, 2007)
